# Experimental data reported in ChEMBL document CHEMBL4513216, “Probing the Open Global Health Chemical Diversity Library for Multistage-Active Starting Points for Next-Generation Antimalarials” (ACS Infect Dis, 2020).
# Assay: Toxicity liver stage against HepG2, at 10uM
# Format: cell-based
# Design: test concentration 10 uM, cell line HepG2-A16-CD81EGFP
# Details: human, HepG2-A16-CD81EGFP cells; read-out: INHIBITION
# Summary of the method: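 Uninfected HepG2-A16-CD81EGFP cells, 3 × 10^3 per well, 1536-well, plated on prespotted compound at 10 μM final, parasite-free screening media added to match infected plates; puromycin 10 μM positive, DMSO 0.5% negative; run in parallel with 48 h PbLuc assay at 37 °C, 5% CO2; viability by CellTiter-Glo luminescence, normalized to controls.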
row,SMILES,cytotoxicity at 10 µM
1,Cc1ccc2c(c1)C1(CCN(C(N)=O)CC1)CN2C(=O)N(C)C,-79.1%
2,O=C(C1CCCO1)N1CCC(n2cc(-c3ccsc3)nn2)CC1 (stereo unspecified),-4.18%
3,Nc1cc(C(=O)N2CCOC(Cc3cccc(C(F)(F)F)c3)C2)ccn1 (stereo unspecified),-1.97%
4,CC(C)c1nnc2n1CCN(C(=O)c1ccc(-n3cnnc3)cc1)C2,-11.5%
5,COCCN1CC(O)CN(C(=O)c2cccc(C(F)(F)F)c2)CC1=O (stereo unspecified),-3.84%
6,O=C(CNC(=O)Nc1cccc(-c2nccs2)c1)NCCO,-2.77%
7,C[C@@H](N)C(=O)N1CCC(c2[nH]ncc2-c2ccccc2)CC1,-3.81%
8,COc1ccc(Oc2ccc(CNC(=O)C(C)n3cncn3)cn2)cc1 (stereo unspecified),5.42%
9,Cc1cnn(CC(C)NCc2nc(-c3cccs3)no2)c1 (stereo unspecified),-7.64%
10,COc1ccc2c(c1)C(C(=O)NCCN1CCOC1=O)CC(=O)N2 (stereo unspecified),8.68%
11,CN1CCOCC2(CCCN(C(=O)c3cnccn3)C2)C1 (stereo unspecified),-75.4%
12,Cc1nc(C)n(Cc2cccc(NC3CCN(C)C3=O)c2)n1 (stereo unspecified),-0.519%
13,Cc1[nH]c2ccc(CNc3cc(C(N)=O)ccn3)cc2c1C,-4.73%
14,Cc1nccc(-c2ccccc2)c1C(=O)N1CCC2(CN(C)C(=O)O2)C1 (stereo unspecified),4.77%
15,CCCS(=O)(=O)NC(=O)c1cc(C)n(-c2ccccc2)n1,-7.21%
16,O=C(NCc1nnc2n1CCC2)NCC1(c2cccc(F)c2)CC1,-6.03%
17,O=C(N1CCCCC1)N1CCCC1c1nnc2n1CCNC2 (stereo unspecified),13.6%
18,Cn1ccnc1COc1ccc(CSc2nnnn2C)cc1,-0.613%
19,Cc1nn(C)c(N(C)C)c1CNC1CCOc2c(Cl)cccc21 (stereo unspecified),-5.36%
20,Cc1csc2c(N3CCC(NCCc4ccnn4C)CC3)ncnc12,0.429%
21,Cc1nc(C(=O)N2CCC3(CC2)CC(=O)N(CC2CCCO2)C3)cs1 (stereo unspecified),2.34%
22,O=C(c1cccnc1)N1CCC2(CC1)COCCN(c1ncccn1)C2,2.66%
23,CN(CCN1CCOCC1)C(=O)CCc1cccc(Cl)c1,-6.57%

row,SMILES,cytotoxicity at 10 µM
1,CN(C)C(=O)N1CCN(Cc2nc3ccccc3[nH]2)[C@H]2CS(=O)(=O)C[C@H]21,-150%
2,COc1ccccc1C(=O)NC(CC(=O)O)c1cccs1 (stereo unspecified),-0.337%
3,CC(C)(C)C(=O)NCCCn1cncn1,-9.46%
4,N#Cc1cnc2cc(F)cc(F)c2c1NC1CCN(CC(N)=O)CC1,0%
5,COc1nsc2nc(C3CCCN3c3ncccn3)ccc12 (stereo unspecified),10.5%
6,CS(=O)(=O)Nc1ccc(CNC(=O)CN2CCc3ccccc32)cc1,7.1%
7,COc1ccc2c(c1)OCC(Cc1cncc(N)c1)C2 (stereo unspecified),-0.918%
8,O=C(NCCOc1ccccc1)Nc1cc(C(F)(F)F)c[nH]c1=O,-11.9%
9,CC(C)C(C)(O)CNc1cccc(F)c1C#N (stereo unspecified),-8.87%
10,CN(C(=O)COC1CCCCC1)C1CCN(CC2CCOC2)CC1 (stereo unspecified),0.33%
11,Cn1c(Cn2ncc(N3CCCCC3)cc2=O)nc2ccccc21,6.01%
12,Cc1[nH]c2ccccc2c1CCNC(=O)N1CCC2(C1)OCCO2,1.12%
13,CC(=O)NCCNC(=O)NCc1ccc(Br)cc1Cl,5.19%
14,Cc1sc2nc(C(F)(F)F)nc(N3CCC(NS(C)(=O)=O)CC3)c2c1C,-17%
15,CCOc1ccc(CC(CNC(=O)c2ccc(C)o2)C(N)=O)cc1 (stereo unspecified),3.58%
16,Cc1ccccc1CSc1nc(N)cc(N2CCCC(O)C2)n1 (stereo unspecified),-6.52%
17,CCN(Cc1ccoc1)C(=O)NC1CCN(CC2CC2)C1 (stereo unspecified),-0.525%
18,Cc1oc(CNC(=O)Cc2ccccc2Cl)cc1C(=O)O,0.723%
19,CC(=O)Nc1cc(Br)cnc1OCC(F)(F)F,5.69%
20,CCOc1cccc(C(C)NC(=O)N2CCC3(CC2)OCCO3)c1 (stereo unspecified),0.322%
21,CC(C(=O)N1CCOCC1)n1nc(-c2cccs2)cc(N)c1=O (stereo unspecified),8.74%
22,O=C(NC1CC1)C1(Cc2cc(-c3ccc(F)cc3F)no2)CCOCC1,11%
23,CN(CC1(C)COC1)C(=O)c1cc(-c2ccn(C)n2)nc2ccccc12,9.81%

row,SMILES,cytotoxicity at 10 µM
1,Cc1noc(C)c1CN1CCCC2(CCN(C(=O)N3CCOCC3)C2)C1 (stereo unspecified),3.35%
2,c1cnc(NC[C@H]2OC[C@@H]3CCN(Cc4nccs4)C[C@@H]32)nc1,-3.38%
3,Cc1nn(C)c(Cl)c1C1CCCN1Cc1cccc(C(N)=O)c1 (stereo unspecified),-6.22%
4,NCC1Cn2nnc(-c3cccc(F)c3)c2CO1 (stereo unspecified),-12.1%
5,O=C(NCc1ccncc1)c1ccc(Cl)cc1F,0.55%
6,Cc1cc(C)n(C2CN(c3ncnc4[nH]ccc34)C2)n1,6.59%
7,O=C(NCCCOCC1CC1)Nc1cccnc1N1CCOCC1,5.55%
8,O=C(c1ccco1)N1CCn2cc(CN3CCCC3)nc2C1,-78.9%
9,c1cnc(N2CCC3(CC2)CN(CC2CC2)c2ccccc23)nc1,19.9%
10,CCC1CN(c2cnn(C)c(=O)c2Br)CCO1 (stereo unspecified),-5.09%
11,CCC1CN(C(=O)c2cc(CN(C)CCc3ccccc3)on2)CCO1 (stereo unspecified),-4.12%
12,COc1ccc(C(=O)N2CCCC(n3cncn3)C2)nn1 (stereo unspecified),5.58%
13,FC(F)(F)Sc1ccc(NCc2nnc(C3CC3)o2)cc1,5.69%
14,NC(=O)Cn1c(CO)cnc1SCC(=O)NCc1ccccc1Cl,-4.24%
15,CC(C)c1nc(CN2CCOCC2)cs1,-7.49%
16,CC(C1CC1)N(C)C(=O)CCn1cccn1 (stereo unspecified),-2.37%
17,COc1ncccc1NC(=O)NCC(O)c1ccc(F)cc1F (stereo unspecified),30.9%
18,COc1c(C(N)=O)cn(C)c1-c1nc2cc(NC(C)=O)ccc2n1C,-46.5%
19,CC(=O)N1CCCC1c1nc(C)no1 (stereo unspecified),-14.8%
20,Cc1ccc(N2CCC(c3cc(Cc4ccccc4)n[nH]3)CC2)nn1,3.53%
21,O=C(NC1CC1)[C@@H]1CCO[C@@H]2CCN(C3CCCC3)C[C@H]21,13.3%
22,c1csc(N2CCN(Cc3nnnn3C3CC3)CC2)n1,8.96%
23,CCc1noc(CN2CCN(C(=O)c3ccccc3F)CC2)n1,-23.2%

row,SMILES,cytotoxicity at 10 µM
1,Cc1ccc(S(=O)(=O)N2CC[C@H]3CO[C@H](CN(C)C)[C@H]3C2)cc1,-98.3%
2,CC1=N[C@@]2(CC[C@@H]3CN(Cc4ccccc4C)C[C@@H]32)C(=O)N1CC1CC1,-2.6%
3,O=C(NC1(c2cccc(F)c2)CCOCC1)c1cc[nH]n1,-6.83%
4,Cc1nc(N2CCCC2)nc2c1CN(C(C)C)CC2,-6.85%
5,CN(C)C(=O)COC1COC2(CCN(CC3CCOCC3)CC2)C1 (stereo unspecified),-113%
6,Cc1cccn2cc(C(=O)N3CCCN(CC4CC4)C(C(C)C)C3)nc12 (stereo unspecified),1.46%
7,COc1ccc(C(=O)NCC(C)(O)CCc2ccccc2)cc1 (stereo unspecified),-7.39%
8,CCCC(N)CNS(=O)(=O)Cc1cccc(C#N)c1 (stereo unspecified),6.13%
9,CN(C)c1cc(CNC(=O)Nc2cccnc2N2CCCC2)ccn1,-20.5%
10,CCOCC1CN(Cc2cnn(C)c2)Cc2cnn(C)c21 (stereo unspecified),-89.6%
11,CN([C@@H]1CC[C@@H](N2CCCC2)[C@@H]1O)S(=O)(=O)c1ccccc1,-4.29%
12,CN(C)C(=O)CN1CCC2(CCN(Cc3nccs3)CC2)C1=O,1.31%
13,Cc1nc(CN2CCC(c3cc(N4CCCC4)ncn3)CC2)cs1,-159%
14,CNc1snc(C)c1C(=O)N1CCCC(n2ccnc2C(C)C)C1 (stereo unspecified),1.66%
15,CCCn1cc(Cl)c(C(=O)N2C[C@H]3CC(OC)C[C@H]3C2)n1 (stereo partly specified),0.19%
16,Cc1cc(-n2c(C)cn(CN(C)Cc3ccccc3)c2=O)no1,10.3%
17,Cc1cccc(C(C(=O)NCc2cc(C)[nH]n2)N(C)C)c1 (stereo unspecified),-3.07%
18,Cc1cccc(-c2noc(CN3CCc4nn(C)c(=O)cc4C3)n2)c1,5.15%
19,COCC1CN(Cc2cccc(C#N)c2)Cc2nccn2C1 (stereo unspecified),-141%
20,CC(C)C[C@@H](CO)n1cc(-c2cncnc2)nn1,-0.268%
21,CC(=O)c1ccccc1-c1cc(C(=O)O)cc(S(=O)(=O)NC(C)C)c1,0.476%
22,COCCc1noc(CN2CCCC2c2noc(C(C)C)n2)n1 (stereo unspecified),-11.5%
23,CC(=O)c1cccc(NC(=O)NCCc2nnc[nH]2)c1,-39.1%

row,SMILES,cytotoxicity at 10 µM
1,CCc1nc(CN2CCCC(NCCn3cncn3)C2)no1 (stereo unspecified),-7.24%
2,NC(=O)C1CCN(C(=O)NCc2ccc(-c3ccn[nH]3)cc2)CC1,-1.73%
3,COCCCN1CC2(CCN(Cc3ncc[nH]3)CC2)CC1=O,-2.89%
4,COc1ccc(CNC(=O)c2ccoc2CN2CCNC(=O)C2)cc1,6.41%
5,Cc1[nH]nc2ncc(C(=O)N3CCN(C(C)(C)C)CC3)cc12,-4.36%
6,CCc1cccc(N2CCC(NC(=O)c3ccco3)CC2)c1,-4.38%
7,CCN1CCC(c2nc3ccc(NC(C)C)cn3n2)CC1,-22.3%
8,O=C(NC1CCCN(c2ccc(OC(F)F)cc2)C1)c1cnc[nH]1 (stereo unspecified),-2.15%
9,COc1ccc(C2CCCN2S(=O)(=O)N(C)C)cc1 (stereo unspecified),5.08%
10,Cc1noc(CN2CCN(CC(C)O)CC2)n1 (stereo unspecified),-10%
11,NS(=O)(=O)c1cnn(-c2ccc(NC(=O)C3CCCCC3)cn2)c1,2.27%
12,Cc1nc(-c2ccco2)ccc1C(=O)N1CCn2c(C)nnc2C1,-5.83%
13,CCCc1nc(CNc2nc(C)nc3oc(C)nc23)cs1,-39.6%
14,CC(C)Oc1ccc(CN2CCC(c3n[nH]c4ncccc34)CC2)cc1,-21.4%
15,Cc1cc(CNc2ccc(C(=O)N3CCc4ccccc43)cn2)on1,-0.0529%
16,O=C(NCc1cccnc1)[C@@H]1C[C@H]2[C@H](CCN2c2ncccn2)O1,-66.6%
17,c1ncn(Cc2nnc(C3CCN(C4CCOCC4)CC3)n2C2CC2)n1,-3.51%
18,Cc1ccc(CNC(=O)N(C)Cc2cnn(C)c2)s1,-11.2%
19,COCC1COCCC12CCN(S(=O)(=O)c1ccccc1C)CC2 (stereo unspecified),-5.42%
